In ChEMBL document CHEMBL4477160, “Methylbenzene-Containing Polyketides from a Streptomyces that Spontaneously Acquired Rifampicin Resistance: Structural Elucidation and Biosynthesis” (J Nat Prod, 2016):
Active and inactive are the calls of the source.

Columns and labels:
Escherichia coli = assay: Antimicrobial activity against Escherichia coli assessed as decrease in cell viability at 1.56 to 100 uM after 24 hrs; assay type: functional, organism-based
Method in brief: (§1)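 Compounds in DMSO dispensed at a range of concentrations into 384-well plates. Each test strain was grown to OD620 ~0.5, diluted 2000-fold in LB medium and added to the wells. Plates were incubated 24 h at 37 °C. Viability was read as absorbance at 620 nm.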

Micrococcus luteus = assay: Antimicrobial activity against Micrococcus luteus assessed as decrease in cell viability at 1.56 to 100 uM after 24 hrs; assay type: functional, organism-based; method in brief: as §1
Staphylococcus aureus = assay: Antimicrobial activity against Staphylococcus aureus assessed as decrease in cell viability at 1.56 to 100 uM after 24 hrs; assay type: functional, organism-based; method in brief: as §1
Bacillus subtilis = assay: Antimicrobial activity against Bacillus subtilis assessed as decrease in cell viability at 1.56 to 100 uM after 24 hrs; assay type: functional, organism-based; method in brief: as §1
SK-OV-3 = assay: Cytotoxicity against human SKOV3 cells assessed as decrease in cell viability at 0.01 to 100 uM after 72 hrs by WST-8 assay; assay type: functional, cell-based
Homo sapiens = species: Homo sapiens; assay: Cytotoxicity against human ACC-MESO1 cells assessed as decrease in cell viability at 0.01 to 100 uM after 72 hrs by WST-8 assay; assay type: functional, cell-based
Jurkat = assay: Cytotoxicity against human Jurkat cells assessed as decrease in cell viability at 0.01 to 100 uM after 72 hrs by WST-8 assay; assay type: functional, cell-based

Measured: Activity

Cc1ccccc1/C=C/CCC(=O)NC1=C(O)CCC1=O
inactive: all assays above

Cc1ccccc1/C=C/C=C/C=C/C=C/C(=O)NC1=C(O)CCC1=O
inactive: all assays above
